Bioassay records as filed in PubChem.
OX1R antag-1 – antagonists of human orexin 1 receptor (OX1R). O43613. OX1R-expressing cells, FRET antagonist read-out. actives 1.8% (n = 330,000). inhibition, % at 6.6 µM; in the data active = inhibition mostly above about 38%, no sharp cut-off; inactive = mostly below about 40%;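 note: 0% = agonist challenge alone and 100% = reference antagonist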
Target sequence (O43613 whole entry, looked up): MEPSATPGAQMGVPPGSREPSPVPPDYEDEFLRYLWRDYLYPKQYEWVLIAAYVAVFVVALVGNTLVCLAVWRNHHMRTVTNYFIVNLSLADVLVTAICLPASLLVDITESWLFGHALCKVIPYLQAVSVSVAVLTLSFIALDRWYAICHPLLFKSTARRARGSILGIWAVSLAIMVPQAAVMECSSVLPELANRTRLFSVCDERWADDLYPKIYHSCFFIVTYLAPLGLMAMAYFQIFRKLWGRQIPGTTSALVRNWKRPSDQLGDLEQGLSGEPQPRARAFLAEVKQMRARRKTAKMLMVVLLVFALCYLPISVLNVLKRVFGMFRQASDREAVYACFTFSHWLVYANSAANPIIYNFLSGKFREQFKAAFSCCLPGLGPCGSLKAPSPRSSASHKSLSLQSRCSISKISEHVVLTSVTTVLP
CHO parental Ca – signal in parental CHO cells, OX1R antagonist counter-screen; AID 463079; inhibition, % at 5.6 µM; actives 0.63% (n = 330,000); parental CHO-K1, ATP-induced calcium, Fluo-8 fluorescence;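 active = inhibition above that plate's mean sample inhibition plus 3 SD, cut at about 26% in these data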;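 note: 0% = ATP-challenged DMSO wells and 100% = DMSO wells without ATP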
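test system = CHO parental line | reagent = ATP stimulus | measured by = intracellular calcium via Fluo-8 no-wash fluorescent dye | control set = ATP and no-ATP DMSO wells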
TAAR1 ag – agonists of human TAAR1 | activation, % at 3 µM | CHO RD-HGA16 TAAR1, Fluo-8 calcium fluorescence; vehicle wells 0%, saturating PEA agonist 100% | Q96RJ0 | actives 0.99% (n = 360,000);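 active = activation above the mean activation of all test compounds in the run plus 3 SD, cut at about 38% in these data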
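System: CHO RD-HGA16 cells carrying human TAAR1 plus Gα16; Incubation: 17-24 h seeding, 75 min 37 °C dye, 30 min RT; Measured by: Fluo-8 fluorescence, 5 s baseline then 140 s kinetic read; Control set: DMSO and PEA EC100; Replication: single well for each compound.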
OX1R antag-2 – antagonists of human orexin 1 receptor; O43613; actives 0.43% (n = 330,000); AID 434989; inhibition, % at 5 µM; CHO/OX1R cells, Fluo-8 calcium fluorescence, orexin A;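 active = inhibition above its plate's threshold, mean inhibition of all tested compounds on the plate plus 3 SD, cut at about 37% in these data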;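 note: 0% = orexin A challenge wells and 100% = SB-334867-A antagonist wells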
GPR7 antagonist – antagonists of human GPR7 (neuropeptides B/W receptor 1); actives 1.1% (n = 290,000); P48145; GPR7-expressing cells, fluorescence antagonist assay; inhibition, % at 4.4 µM; in the data active = inhibition above about 16%, passing the limit was not always enough;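 note: cells stimulated with the agonist NPW; 0% = agonist with vehicle and 100% = vehicle without agonist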
TAAR1 antag – human TAAR1 antagonism; Q96RJ0; CHO RD-HGA16 TAAR1, Fluo-8 calcium fluorescence, antagonist; inhibition, % at 3 µM; actives 1.5% (n = 360,000); AID 624466;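 active = inhibition above a per-plate cutoff, the mean inhibition of test compounds on that plate plus 3 SD, cut at about 49% in these data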;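 note: 0% = DMSO plus EC80 beta-PEA response and 100% = DMSO alone without agonist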
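Material: RD-HGA16 CHO cells with stable hTAAR1 and Gα16; Dosing: single nominal final test compound concentration of 3 µM; Schedule: seeding 17-24 h prior, 75-min 37 °C, 30-min RT dye loading; Detection: kinetic Fluo-8 calcium fluorescence measurement; Measure: % inhibition from peak post-agonist over basal fluorescence ratio; Benchmarks: vehicle and agonist controls.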
Active calls of the source: *; · = no result shown. Compounds with a hit are over-represented: about 4.6% of the library has one in this group of screens.

SMILES	OX1R antag-1	CHO parental Ca	TAAR1 ag	OX1R antag-2	GPR7 antagonist	TAAR1 antag
CC(C)(C)c1ccc(CC(=O)N2CCC2(C)C(=O)Nc2cnc3ccccc3c2)cc1 (centres undefined)	·	·	2	·	·	53*
COc1ccccc1N1C(=O)c2cccc3c(C(=O)O)ccc(c23)C1=O	38*	-2	0	0	-2	13
Clc1ccc2[nH]c3c(N4CCC5(CC4)OCCO5)ncnc3c2c1	82*	31	·	24	10	·
O=C(CSc1nc(N2CCOCC2)nc(N2CCOCC2)n1)Nc1cccc(C(F)(F)F)c1	15	-12	0	-27	-13	-21
O=C(CSc1nnc(Cc2csc(Nc3cccc(Cl)c3)n2)o1)N1CCc2ccccc21	61	-3	1	8	0	51*
O=c1[nH]c(/C=C\c2cccs2)nc(O)c1[N+](=O)[O-]	65*	-7	11	-1	-4	-2
O=C(CCCCCn1c(=S)[nH]c2ccc(Br)cc2c1=O)NCC1CCCO1 (centres undefined)	14	-17	12	-24	-2	38
CCOc1cc(/C=C2\CCC/C(=C\c3cc(Cl)c(O)c(OCC)c3)C2=O)cc(Cl)c1O	75*	21	6	29	12	56*
O=C(CN1C2=NCCCN2c2ccccc21)c1cccc(Br)c1	-3	-6	8	-12	1	-15
O=[N+]([O-])c1ccc2c(c1)nc1n2CCCCC1	15	5	1	-4	-11	13
CC(=O)Nc1ccc(S(=O)(=O)NCCC(=O)Nc2ccc(C)cn2)cc1	8	12	3	3	0	-26
COCCCNCCCCOc1ccc(Br)cc1C	1	-11	41*	-17	16	-7
CCN(CC(=O)Nc1c(F)cccc1F)C(=O)Cc1c(C)nc2ccccc2c1C	1	-18	1	-12	·	-4
COCc1[nH]nc2c1C(c1cc(OC)c(O)c(OC)c1)C(C#N)=C(N)O2 (centres undefined)	76*	-6	14	-6	0	-8
O=C(CCS(=O)(=O)c1ccccc1)Nc1cccc(-c2nc3ccccc3s2)c1	55*	-5	19	6	1	60*
Cc1ccc(C(=O)N2CCC(Cc3ccccc3)CC2)cc1S(=O)(=O)N1CCOCC1	·	·	3	·	·	-11
CCCCn1c(CNC(=O)c2cccs2)nc2ccccc21	12	-4	1	-32	-14	-7
CC(C)OCCCn1c(=NC(=O)c2ccncc2)c(C#N)cc2c(=O)n3ccccc3nc21	52*	-12	9	-22	-3	10
COc1cccc(NC(=O)CCN2C(=O)c3cccc([N+](=O)[O-])c3C2=O)c1	25	-5	2	-3	8	-4
CCCc1nc2sc3ccccc3c(=O)c2c(=O)n1Cc1ccc(OC)cc1	8	-15	2	-26	-9	-25
COc1ccc(CCNC(=O)c2ccccc2NC(=O)CN2CCN(c3ccccc3O)CC2)cc1	·	·	14	·	·	64*
Cc1cn([C@H]2C[C@H](O)[C@@H](/C=C/C(=O)NCCC(c3ccccc3)c3ccccc3)O2)c(=O)[nH]c1=O	·	·	1	·	·	-3
Nc1cc(S(=O)(=O)Nc2ccc(Cl)cc2)ccc1N1CCOCC1	15	36*	21	34	10	8
O=C(CSc1nnc(CNC(=O)c2c(F)cccc2F)o1)c1ccc(Cl)cc1	·	·	11	·	·	9
CC(Sc1nc(N)cc(N)n1)C(=O)NCCC1=CCCCC1 (centres undefined)	-1	-8	38*	-7	·	15
SMILES	OX1R antag-1	CHO parental Ca	TAAR1 ag	OX1R antag-2	GPR7 antagonist	TAAR1 antag
CCOC(=O)c1sc(NC(=O)CS(=O)(=O)c2ccc(C)cc2)nc1C	13	-18	-3	-12	-11	-1
CCOC(=O)C1=C(CSc2nc3ccccc3s2)NC(=O)NC1c1cc(C)ccc1C (centres undefined)	49*	-29	-1	27	-4	1
Cc1c(C(=O)OCC(=O)N(C)Cc2ccccc2)oc2ccccc12	60*	-12	9	26	·	-21
CCCCN(C)CCNC(=O)C(NC(=O)C1CCC(C)CC1)C(C)C (centres undefined)	-1	-12	0	-16	0	-16
CC1=C(C(=O)OCc2ccccc2)C(c2ccc(C)o2)C2=C(CCCC2=O)N1 (centres undefined)	17	-13	-2	-21	3	-1
Cc1ccc(C)c(S(=O)(=O)N2CCN(C(=O)C3CCN(c4ncnc5sc(C)c(C)c45)CC3)CC2)c1	-1	-3	5	17	·	59*
CCc1nc(SCC(=O)N2CCCc3ccccc32)c2oc3ccccc3c2n1	48*	-11	7	-6	-2	23
O=C1c2ccc3c4c(ccc(c24)C(=O)N1CCCCO)C(=O)N(CCCCO)C3=O	·	·	4	·	-12	9
O=C(NCC(=O)N(Cc1cccs1)C(C(=O)NC1CCCCC1)c1ccco1)c1ccco1 (centres undefined)	7	-22	18	-21	-9	52*
CCOC(=O)c1nn(-c2sc(C(=O)OC)c(C)c2C(=O)OC)cc1O	4	-4	12	-5	19*	5
CCN(CCC(=O)Nc1cc([N+](=O)[O-])ccc1OC)Cc1ccccc1	11	-8	2	-16	4	-27
CCN(CC)c1ccc(NC(=O)Nc2ccc(C(C)=O)cc2)cc1	17	11	20	-20	-1	32
CC(=O)c1sc(NC(=O)C=C(C)C)nc1C	17	-2	15	-9	3	-2
COc1ccc(/C=N/Nc2cn[nH]c(=O)c2Cl)cc1	24	-3	41*	-25	1	-4
CC(=O)NC(CC(=O)c1ccc([N+](=O)[O-])cc1)C(Cl)(Cl)Cl (centres undefined)	76*	-7	0	3	-4	2
CCC(C)NC(=O)C1CCC(CNS(=O)(=O)c2cccc3nsnc23)CC1 (centres undefined)	50*	-10	·	-8	-7	·
COc1cccc2sc3ccc(C#Cc4ccc(N)cc4)cc3c(=O)c12	30	-14	7	-16	-11	41
Brc1ccc2[nH]c3c(N4CCc5ccccc5C4)ncnc3c2c1	13	47*	·	44*	3	·
CCN(CC(=O)NCc1cccs1)C(=O)c1ccc(-c2ccc(F)cc2)o1	5	-10	9	-24	·	-4
CS(=O)(=O)c1ccc(C(=O)OCC(=O)NC(=O)C2CCCCC2)cc1[N+](=O)[O-]	49*	17	3	6	-2	15
COc1cc(/C=C/C(=O)OCC(=O)N2CCCc3ccccc32)ccc1O	19	-16	5	-16	·	22
Cc1ccccc1OCCCCn1cnc2ccccc21	13	50*	10	0	16	7
COc1ccc2[nH]c(=O)c(CN(Cc3ccccc3OC)Cc3nnnn3CC3CCCO3)cc2c1 (centres undefined)	45	-31	1	-16	-14	-13
